In ChEMBL document CHEMBL1139405, “N-Propynyl analogs of beta-phenylethylidenehydrazines: synthesis and evaluation of effects on glycine, GABA, and monoamine oxidase” (Bioorg Med Chem, 2008):
Calls of active or inactive are those of the source. No cut-off for these calls is given here.

Legend:
[1] = molecular target: 4-aminobutyrate aminotransferase, mitochondrial (Homo sapiens) (UniProt P80404); experiment: Inhibition of GABA-transaminase at 10 uM
In short: (§1)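 In vitro screen: GABASE incubated with compound in incubation buffer, with GABA-T activity read by a modified colorimetric method.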

[2] = molecular target: 4-aminobutyrate aminotransferase, mitochondrial (Homo sapiens) (UniProt P80404); experiment: Inhibition of GABA-transaminase at 100 uM; in short: as §1
[3] = molecular target: T1, Amine oxidase [flavin-containing] A (Rattus norvegicus, UniProt P21396); experiment: Inhibition of rat brain monoamine oxidase A
T1 sequence (P21396 whole entry): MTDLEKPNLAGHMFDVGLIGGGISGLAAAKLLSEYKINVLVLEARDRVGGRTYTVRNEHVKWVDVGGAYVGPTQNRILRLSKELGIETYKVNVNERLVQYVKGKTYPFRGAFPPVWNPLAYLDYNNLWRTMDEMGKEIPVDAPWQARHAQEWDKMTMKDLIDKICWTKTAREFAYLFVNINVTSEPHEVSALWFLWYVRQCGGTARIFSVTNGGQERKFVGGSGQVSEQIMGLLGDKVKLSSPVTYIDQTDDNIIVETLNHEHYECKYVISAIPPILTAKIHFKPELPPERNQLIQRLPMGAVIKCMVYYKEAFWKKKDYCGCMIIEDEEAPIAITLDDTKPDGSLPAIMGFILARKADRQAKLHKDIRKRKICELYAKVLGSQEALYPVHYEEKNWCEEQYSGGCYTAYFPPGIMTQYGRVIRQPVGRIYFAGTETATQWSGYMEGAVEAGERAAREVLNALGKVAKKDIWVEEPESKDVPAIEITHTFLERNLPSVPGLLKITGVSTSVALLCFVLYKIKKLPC

[4] = test system: Rattus norvegicus; experiment: Ex vivo inhibition of monoamine oxidase B in Sprague-Dawley rat whole brain at 30 mg/kg, ip; format: functional; set-up: dose 30 mg/kg
In short: (§2)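 Male Sprague–Dawley rats (~300 g) dosed i.p. in corn oil, killed at 3, 6 or 12 h; whole-brain water homogenate diluted in 0.2 M potassium phosphate pH 7.4. Activity as % of vehicle control; N = 3–6 per group.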

[5] = test system: Rattus norvegicus; experiment: Ex vivo inhibition of monoamine oxidase A in Sprague-Dawley rat whole brain at 30 mg/kg, ip; format: functional; set-up: dose 30 mg/kg; in short: as §2
[6] = test system: Rattus norvegicus; experiment: Ex vivo inhibition of GABA-transaminase in Sprague-Dawley rat whole brain at 30 mg/kg, ip after 6 hrs relative to control; format: functional; conditions: route intraperitoneal
In short: (§3)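 Male Sprague–Dawley rats (~300 g) dosed i.p. in corn oil, killed 3, 6 or 12 h later; whole-brain homogenate (5 volumes ice-cold water). GABA-T measured radiochemically: homogenate incubated with radiolabeled GABA in buffer containing pyridoxal phosphate, products isolated with tri-n-octylamine liquid anion exchanger, scintillation counting. Activity as % of vehicle control; N = 4–5 per group.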

[7] = test system: Rattus norvegicus; experiment: Ex vivo inhibition of GABA-transaminase in Sprague-Dawley rat whole brain at 30 mg/kg, ip after 3 hrs relative to control; format: functional; conditions: route intraperitoneal; in short: as §3
[8] = test system: Rattus norvegicus; experiment: Ex vivo inhibition of GABA-transaminase in Sprague-Dawley rat whole brain at 30 mg/kg, ip after 12 hrs relative to control; format: functional; conditions: route intraperitoneal; in short: as §3
[9] = test system: Rattus norvegicus; experiment: Ex vivo increase in brain GABA level in Sprague-Dawley rat whole brain at 30 mg/kg, ip after 3 hrs relative to control; format: functional; conditions: route intraperitoneal
In short: (§4)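 Male Sprague–Dawley rats (~300 g) given drug i.p. in corn oil vehicle, killed by decapitation at 3, 6 or 12 h; brains flash-frozen, homogenized in 5 volumes ice-cold water. Homogenate deproteinized in ice-cold methanol, centrifuged, OPA/isobutyryl-L-cysteine derivatized; HPLC with fluorescence detection, C18 column at 30 °C. Expressed as % of vehicle control; N = 3–5 per group.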

[10] = test system: Rattus norvegicus; experiment: Ex vivo increase in brain alanine level in Sprague-Dawley rat whole brain at 30 mg/kg, ip after 3 hrs relative to control; format: functional; conditions: route intraperitoneal; in short: as §4
[11] = test system: Rattus norvegicus; experiment: Ex vivo increase in brain glycine level in Sprague-Dawley rat whole brain at 38.5 mg/kg, ip after 3 hrs relative to control; format: functional; set-up: dose 38.5 mg/kg
In short: (§5)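 Male rats (~300 g) dosed i.p. in corn oil vehicle, killed by decapitation 3, 6 or 12 h later. Whole brains were flash-frozen, homogenized in 5 volumes ice-cold water, extracted with ice-cold methanol and centrifuged. Amino acids were derivatized with OPA/isobutyryl-L-cysteine and measured by HPLC-fluorescence on a C18 column at 30 °C. Values are % of vehicle control, N = 3–5 per group.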

[12] = test system: Rattus norvegicus; experiment: Ex vivo increase in brain glycine level in Sprague-Dawley rat whole brain at 38.5 mg/kg, ip after 6 hrs relative to control; format: functional; conditions: route intraperitoneal; in short: as §5

Chain of 4-aminobutyrate aminotransferase, mitochondrial (Homo sapiens) (P80404 whole entry): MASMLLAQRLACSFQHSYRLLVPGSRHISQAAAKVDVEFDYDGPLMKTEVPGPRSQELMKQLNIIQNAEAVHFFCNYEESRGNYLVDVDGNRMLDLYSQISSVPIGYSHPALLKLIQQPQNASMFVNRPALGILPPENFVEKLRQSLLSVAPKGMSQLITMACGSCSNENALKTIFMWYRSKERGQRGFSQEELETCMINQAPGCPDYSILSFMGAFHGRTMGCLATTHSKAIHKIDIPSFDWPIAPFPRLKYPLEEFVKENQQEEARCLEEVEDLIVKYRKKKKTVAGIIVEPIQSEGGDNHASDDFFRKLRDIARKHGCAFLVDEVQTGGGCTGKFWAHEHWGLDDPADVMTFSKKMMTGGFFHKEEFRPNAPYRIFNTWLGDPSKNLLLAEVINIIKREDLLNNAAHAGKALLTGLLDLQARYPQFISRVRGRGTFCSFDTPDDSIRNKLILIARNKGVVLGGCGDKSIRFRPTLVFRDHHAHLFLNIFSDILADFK

| SMILES | Activity [1] | Activity [2] | other results |
| --- | --- | --- | --- |
| C#CCN/N=C/Cc1ccc(F)cc1 | inactive | inactive |  |
| C#CCN/N=C/Cc1ccccc1C(F)(F)F | inactive | inactive |  |
| C#CCN/N=C/Cc1ccccc1Cl | inactive | inactive |  |
| C#CCN/N=C/Cc1cccc(F)c1 | inactive | inactive |  |
| C#CCN/N=C/Cc1ccccc1OC | inactive | inactive |  |
| C#CCN(CC#C)/N=C/Cc1ccc(OC)cc1 | inactive | inactive |  |
| NNCCc1ccccc1 [PHENELZINE] |  |  | inhibition (INH) [3]: > 95% |
| C#CCN(CC#C)/N=C/Cc1cccc(Cl)c1 | inactive | inactive |  |
| C#CCN/N=C/Cc1ccc(C)cc1 | inactive | inactive |  |
| C#CCN/N=C/Cc1cccc(Cl)c1 | inactive | inactive |  |
| C#CCN(CC#C)/N=C/Cc1cccc(C(F)(F)F)c1 | inactive | inactive |  |
| N/N=C\Cc1ccccc1 |  |  | Activity [4]: inactive; Activity [5]: inactive; inhibition [1]: 10%; inhibition in vivo at 30 mg/kg [6]: 66%; inhibition in vivo at 30 mg/kg [7]: 66%; inhibition in vivo at 30 mg/kg [8]: 70%; Activity [9]: 418%; Activity [10]: 489% |
| C#CCN/N=C/Cc1ccc(OC)cc1 | inactive | inactive |  |
| C#CCN(CC#C)/N=C/Cc1cccc(F)c1 | inactive | inactive |  |
| C#CCN(CC#C)/N=C/Cc1ccc(Cl)cc1 | inactive | inactive |  |
| C#CCN/N=C/Cc1cccc(OC)c1 | inactive | inactive |  |
| C#CCN(CC#C)/N=C/Cc1ccccc1OC | inactive | inactive |  |

| SMILES | Activity [1] | Activity [2] | other results |
| --- | --- | --- | --- |
| C#CCN(CC#C)/N=C/Cc1ccccc1F | inactive | inactive |  |
| C#CCN/N=C/Cc1ccc(Cl)cc1 | inactive | inactive |  |
| C#CCN(CC#C)/N=C/Cc1ccccc1C | inactive | inactive |  |
| C#CCN/N=C/Cc1cccc(C(F)(F)F)c1 | inactive | inactive |  |
| C#CCN(CC#C)/N=C/Cc1cccc(C)c1 | inactive | inactive |  |
| C#CCN/N=C/Cc1ccccc1F | inactive | inactive |  |
| C#CCN(CC#C)/N=C/Cc1ccc(F)cc1 | inactive | inactive |  |
| C#CCN(CC#C)/N=C/Cc1ccccc1Cl | inactive | inactive |  |
| C#CCN/N=C/Cc1ccccc1C | inactive | inactive |  |
| C#CCN/N=C/Cc1cccc(C)c1 | inactive | inactive |  |
| C#CCN(CC#C)/N=C/Cc1ccc(C)cc1 | inactive | inactive |  |
| C#CCN/N=C/Cc1ccccc1 | inactive | inactive | Activity [11]: Active; Activity [12]: 216% |
| C#CCN(CC#C)/N=C/Cc1ccc(C(F)(F)F)cc1 | inactive | inactive |  |
| C#CCN/N=C/Cc1ccc(C(F)(F)F)cc1 | inactive | inactive |  |
| C#CCN(CC#C)/N=C/Cc1cccc(OC)c1 | inactive | inactive |  |
| C#CCN(CC#C)/N=C/Cc1ccccc1C(F)(F)F | inactive | inactive |  |
